ChEMBL document CHEMBL1123238, “Binding requirements of phenolic phenylethylamines in the benzonorbornene skeleton at the active site of phenylethanolamine N-methyltransferase” (J Med Chem, 1986)

Tests used:
[1] = biological target: T1, Phenylethanolamine N-methyltransferase (Bos taurus, UniProt P10938); experiment: Compound was tested in vitro inhibition of phenylethanolamine N-methyl-transferase (PNMT) activity using radiochemical assay
T1 sequence (P10938 whole entry): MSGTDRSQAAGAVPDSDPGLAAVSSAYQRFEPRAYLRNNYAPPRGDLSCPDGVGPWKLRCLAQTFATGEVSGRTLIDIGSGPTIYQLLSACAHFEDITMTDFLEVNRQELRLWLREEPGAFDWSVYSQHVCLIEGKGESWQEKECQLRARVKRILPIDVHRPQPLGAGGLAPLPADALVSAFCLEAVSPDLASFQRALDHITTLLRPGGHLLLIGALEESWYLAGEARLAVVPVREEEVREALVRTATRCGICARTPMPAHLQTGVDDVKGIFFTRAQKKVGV

[2] = Vmax of compound was measured; assay type: ADME
[3] = substrate: N[C@@H]1CC2CC1c1cc(O)c(O)cc12; experiment: (§1) Compound was tested in vitro for PNMT activity using radiochemical assay.
How it was run: (§2)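 Bovine adrenal PNMT, partially purified through the isoelectric precipitation step. Compounds were tested as hydrobromide salts. Radiochemical assay used phosphate buffer at pH 8.0, unlabeled AdoMet (10 μM stock) plus [methyl-³H]AdoMet, and 30 min incubation at 37 °C. Reactions were quenched with borate at pH 10 and extracted into toluene/isoamyl alcohol (7:3), then scintillation-counted.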

[4] = substrate: N[C@@H]1CC2CCC1c1ccccc12; experiment: as §1; how it was run: as §2
[5] = substrate: N[C@@H]1CC2C[C@@H]1c1ccccc12; experiment: as §1; how it was run: as §2

Row | Molecule | Ki [1] [µM] | Vmax [2] [nM/mg/min] | further results
1 | N[C@@H]1CC2CC1c1c(O)cccc12 (stereo not given in full) | 3000 |  | 
2 | N[C@@H]1CC2CC1c1cccc(O)c12 (stereo not given in full) | 10000 |  | 
3 | N[C@@H]1CC2CCC1c1ccccc12 (stereo not given in full) | 258 | 0.61 | 
4 | N[C@@H]1C2CCC1c1c(O)cccc12 (stereo not given in full) | 4000 |  | 
5 | N[C@@H]1CC2C[C@@H]1c1ccccc12 | 479 | 0.08 | 
6 | N[C@@H]1CC2CC1c1cc(O)ccc12 (stereo not given in full) | 1110 |  | 
7 | N[C@@H]1CC2CC1c1cc(O)c(O)cc12 (stereo not given in full) | 487 | 0.44 | 
8 | N[C@@H]1C2CCC1c1cc(O)ccc12 (stereo not given in full) | 108 |  | 
9 | N[C@@H]1CC2CC1c1ccc(O)cc12 (stereo not given in full) | 304 |  | 
10 | Phenylethanolamine N-methyltransferase (Bos taurus), P10938 (protein) MSGTDRSQAAGAVPDSDPGLAAVSSAYQRFEPRAYLRNNYAPPRGDLSCPDGVGPWKLRCLAQTFATGEVSGRTLIDIGSGPTIYQLLSACAHFEDITMTDFLEVNRQELRLWLREEPGAFDWSVYSQHVCLIEGKGESWQEKECQLRARVKRILPIDVHRPQPLGAGGLAPLPADALVSAFCLEAVSPDLASFQRALDHITTLLRPGGHLLLIGALEESWYLAGEARLAVVPVREEEVREALVRTATRCGICARTPMPAHLQTGVDDVKGIFFTRAQKKVGV |  |  | Km [3]: 686 µM; Km [4]: 81 µM; Km [5]: 192 µM
